According to paper PMC2800315 (Japanese Journal of Clinical Oncology, 2009):
Read-outs that look alike come from different tables or passages of the source.

Experiments:
[1] = Pharmacokinetics of RAD001 in blood, Phase I once-daily oral dosing; format: in vivo, Japanese patients; details: for CL/F / AUC / Cmax: mean ± SD; for AUC / Cmax / Tmax: human, whole blood, oral; for AUC: AUCτ, 0 to 24 h
Procedure, shortened: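 Adults aged ≥20 years, Japanese, with refractory advanced tumours; strong CYP3A4 inhibitors or inducers excluded. Oral dosing once daily at 2.5, 5 or 10 mg in continuous 28-day cycles. Per cohort: Cmax, tmax, AUC 0–24 h and CL/F. Descriptive statistics, means ± SD.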

advanced solid tumors = assay: Tumor response according to RECIST; format: in vivo, Japanese patients
Procedure, shortened: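 Patients had ≥1 measurable lesion and took continuous once-daily oral dosing in 28-day cycles, continued until progression. Tumour assessed by RECIST every 2 months and at study end. Outcomes summarised descriptively.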

[2] = patients with advanced cancer, cited from earlier work; for AUCτ: mean
[3] = 673 renal transplant patients; cited from earlier work
esophagogastric cancer = details: one esophagogastric cancer patient, daily dose of 5 mg; cited from earlier work
[4] = 2.5 mg/day, Day 1, 2.5 mg/day (n = 3)
[5] = 2.5 mg/day, Day 15, 2.5 mg/day (n = 3)
[6] = 5 mg/day, Day 1, 5 mg/day (n = 3)
[7] = 5 mg/day, Day 15, 5 mg/day (n = 3)
[8] = 10 mg/day, Day 1, 10 mg/day (n = 3)

CO[C@H]1C[C@@H]2CC[C@@H](C)[C@@](O)(O2)C(=O)C(=O)N2CCCC[C@H]2C(=O)O[C@H]([C@H](C)C[C@@H]2CC[C@@H](OCCO)[C@H](OC)C2)CC(=O)[C@H](C)/C=C(\C)[C@@H](O)[C@@H](OC)C(=O)[C@H](C)C[C@H](C)/C=C/C=C/C=C/1C [RAD001, everolimus]
CL/F ([1]; Day 15, 2.5 mg/day (n = 3)): 19.1 ± 3.26 L/h
CL/F ([1]; Day 15, 5 mg/day (n = 3)): 9.94 ± 3.21 L/h
CL/F ([1]; Day 15, 10 mg/day (n = 3)): 14.3 ± 2.23 L/h
Time at which Cmax was apparent ([1]; after administration of a single oral dose): 2 h
Time to Cmax ([1]; after oral administration): 1 to 2 h
Increase of Cmax and AUCτ with dose ([1]; day 1, 2.5 to 10 mg): almost dose-proportionally
Exposure (AUCτ) after multiple dosing (day 15) relative to single dose (day 1) ([1]; days 1 and 15): about twice
AUC [1, 4]: 85.2 ± 18.7 ng·h/mL
AUC [1, 5]: 134 ± 24.1 ng·h/mL
Cmax [1, 4]: 15.1 ± 2.48 ng/mL
Cmax [1, 5]: 16.8 ± 1.33 ng/mL
Tmax ([1]; 2.5 mg/day, tmax Median, Day 1, 2.5 mg/day (n = 3)): 1.98 h
Tmax ([1]; 2.5 mg/day, tmax Range, Day 1, 2.5 mg/day (n = 3)): 0.98 to 2 h
Tmax ([1]; 2.5 mg/day, tmax Range, Day 15, 2.5 mg/day (n = 3)): 1 to 1.98 h
AUC [1, 6]: 211 ± 50 ng·h/mL
AUC [1, 7]: 543 ± 189 ng·h/mL
Cmax [1, 6]: 31.5 ± 3.4 ng/mL
Cmax [1, 7]: 57.6 ± 17.6 ng/mL
Tmax ([1]; 5 mg/day, tmax Median, Day 15, 5 mg/day (n = 3)): 1.98 h
Tmax ([1]; 5 mg/day, tmax Range, Day 1, 5 mg/day (n = 3)): 1 to 1.95 h
Tmax ([1]; 5 mg/day, tmax Range, Day 15, 5 mg/day (n = 3)): 1.93 to 1.98 h
AUC [1, 8]: 401 ± 51.6 ng·h/mL
Cmax [1, 8]: 49.4 ± 14.8 ng/mL
Cmax ([1]; 10 mg/day, Day 15, 10 mg/day (n = 3)): 65.9 ± 1.4 ng/mL
Tmax ([1]; 10 mg/day, tmax Median, Day 1, 10 mg/day (n = 3)): 2 h
Tmax ([1]; 10 mg/day, tmax Median, Day 15, 10 mg/day (n = 3)): 2.02 h
Tmax ([1]; 10 mg/day, tmax Range, Day 1, 10 mg/day (n = 3)): 1.92 to 2 h
Tmax ([1]; 10 mg/day, tmax Range, Day 15, 10 mg/day (n = 3)): 2 to 2.2 h
Time to steady state (Cmin) ([1]; repeated once-daily oral dosing): ~8 days
Patients with marked tumor shrinkage (advanced solid tumors; daily dose of 10 mg, esophageal and gastric cancer): two of three
Duration of partial response (advanced solid tumors; patient with gastric adenocarcinoma and liver metastases, 10 mg/day): > 4 months
Cmax ([2]; daily dose 5 mg, mean ± SD): 32 ± 9 ng/mL
AUCτ ([2]; daily dose 5 mg): 238 ± 77 ng·h/mL
AUCτ ([2]; daily dose 10 mg): 514 ± 231 ng·h/mL
Difference in clearance between Asian and Caucasian patients [3]: no significant differences
Tumor response (esophagogastric cancer): partial response
